This passage reports folding enthalpy and Tm results from the array DNA melting data of Ke et al. (doi:10.1101/2024.01.08.574731).

The nature of data set [1]: folding enthalpy; higher = less favourable; fluorescence melt of hairpins on a sequencing array, two-state fit. The note with it: sodium 0.088 M. The gist of the method: (§1)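 Folding enthalpy and melting temperature come from bootstrapped two-state fits to Cy3 fluorescence of library hairpins carrying annealed Cy3 and quencher oligos on a sequenced MiSeq flow cell. Imaging was done in 50 mM Na-HEPES pH 8.0, 25 mM NaCl, stepping by 2.5 °C up to 60 °C, and signals were normalised to pre-quench Cy3 and to control constructs. Results of four replicates were combined by inverse variance, and fitted temperatures were raised by 9.35 °C to match UV melts.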

The nature of data set [2]: melting temperature; fluorescence melt of hairpins on a sequencing array, two-state fit, raised by 9.35 °C to match UV melts. The conditions noted are these: sodium 0.088 M. The gist of the method:
as §1

In the case of GCGGAATCCGC ((((...)))), the folding enthalpy in data set [1] is -23.4 kcal/mol. The Tm in data set [2] turned out to be 51.7 °C.

Consider GTTCCAGGAAACCGGAAC (((((.(....).))))), for which the folding enthalpy in data set [1] was -45.4 kcal/mol. In addition, in data set [2], the Tm was 45.6 °C.

GTGGCCGAAAGGCTGCAC ((((((....)))..))): the folding enthalpy in data set [1] is -12.4 kcal/mol. In data set [2], the Tm came to 46.7 °C.

On to GCGTAGCGAAAGCTGTGC ((..(((....)))..)), for which the folding enthalpy in data set [1] is -10 kcal/mol. The Tm in data set [2] was found to be 46.1 °C.

Consider GACAGCCGAAAGGCAGTC (((.(((....))).))), for which, in data set [1], the folding enthalpy was -22.5 kcal/mol. In data set [2], the Tm came out at 60.1 °C.

As for CGCTTCGGAAACGATGCG (((.(((....))).))), the folding enthalpy in data set [1] is -43.3 kcal/mol. The Tm in data set [2] amounted to 54.6 °C.

Regarding GGAACACCGAAAGGTTCC (((..(((....)))))), the folding enthalpy in data set [1] was -18.4 kcal/mol. In data set [2], the Tm came to 42.2 °C.

For GATCGAACGCTCGATC ((((((....)))))), the folding enthalpy in data set [1] is -40.4 kcal/mol. Moreover, the Tm in data set [2] was found to be 50.7 °C.

As for GTACTCGGAAACGAGTGC (.(((((....))))).), in data set [1], the folding enthalpy is -41 kcal/mol. For the same sequence, the Tm in data set [2] was 54.5 °C.

Regarding GATCGGTCCACCGATC ((((((....)))))), in data set [1], the folding enthalpy was -50 kcal/mol. For the same sequence, the Tm in data set [2] is 60.9 °C.

On to GGTGACGAAAGTCTGACC ((((((....)))..))), for which the folding enthalpy in data set [1] is -15.6 kcal/mol. Also, in data set [2], the Tm came to 39.7 °C.

As to GGGTATACGAAAGTACCC (((..(((....)))))), the folding enthalpy in data set [1] was -24.4 kcal/mol. Also, the Tm in data set [2] was 45.6 °C.

GCTTGCGAAAGCATGAGC ((((((....)))..))): the folding enthalpy in data set [1] was -22.9 kcal/mol. The Tm in data set [2] was found to be 52.6 °C.

Take GATCAGACCGCTGATC ((((((....)))))): in data set [1], the folding enthalpy was -28.5 kcal/mol. Further, the Tm in data set [2] was determined as 47.8 °C.

For the sequence GGATCCGAAAGGACTTCC ((((((....)))..))), the folding enthalpy in data set [1] was -19.5 kcal/mol. Besides, in data set [2], the Tm is 37.5 °C.

For the sequence GGAGCCGAAAGGCAATCC ((((((....)))..))), in data set [1], the folding enthalpy is -11.2 kcal/mol. The Tm in data set [2] was found to be 38 °C.

Turning to GTTAAGCGAAAGCTAAC (((.(((....)))))), the folding enthalpy in data set [1] is -18.5 kcal/mol. The Tm in data set [2] came out at 44.4 °C.

For GATCCTTGTTAGGATC ((((((....)))))), in data set [1], the folding enthalpy is -34.8 kcal/mol. Also, in data set [2], the Tm came to 52.8 °C.

Turning to CGACGCCGGAAACGGTCG (((..(((....)))))), in data set [1], the folding enthalpy was -18.3 kcal/mol. Further, the Tm in data set [2] was 44.3 °C.

Turning to GGCAGTGGAAACGTTGCC ((((..(....)..)))), in data set [1], the folding enthalpy was -28.9 kcal/mol. The Tm in data set [2] was 49.1 °C.

Take GTGAATGCGAAAGCACAC (((..(((....)))))): the folding enthalpy in data set [1] is -14.7 kcal/mol. Also, the Tm in data set [2] amounted to 40.7 °C.

Take GTGTCAGGAAACCGACAC (((((.(....).))))): the folding enthalpy in data set [1] is -42.6 kcal/mol. Also, the Tm in data set [2] amounted to 49.2 °C.

For the sequence GGAGATACGAAAGTATCC (((..(((....)))))), the folding enthalpy in data set [1] is -12.7 kcal/mol. Also, the Tm in data set [2] is 40.9 °C.

GATCGCTTGAGCGATC ((((((....)))))): the folding enthalpy in data set [1] was -27.6 kcal/mol. Further, the Tm in data set [2] came out at 67.6 °C.

As to GATCCTCGTAAGGATC ((((((....)))))), the folding enthalpy in data set [1] is -35.3 kcal/mol. For the same sequence, the Tm in data set [2] was found to be 54.5 °C.

In the case of GAGTGCGAAAGCATTCTC ((((((....)))..))), the folding enthalpy in data set [1] is -21.5 kcal/mol. Besides, the Tm in data set [2] worked out at 52.3 °C.

As to CACAAGAAATTGTG (((((....))))), the folding enthalpy in data set [1] is -21.7 kcal/mol. In addition, the Tm in data set [2] stood at 37.6 °C.

In the case of GATCCTCGTGAGGATC ((((((....)))))), the folding enthalpy in data set [1] was -36.6 kcal/mol. In addition, the Tm in data set [2] was determined as 61.5 °C.

In the case of GTTCCCGAAAGGGGAAC ((((((....))).))), the folding enthalpy in data set [1] is -20.8 kcal/mol. In addition, the Tm in data set [2] came out at 57.4 °C.

Take GGTTCCGGAAACGGGACC (((.(((....))).))): the folding enthalpy in data set [1] was -47.1 kcal/mol. Also, the Tm in data set [2] came out at 58.5 °C.

With GGGTCCGGAAACGGATCC ((.((((....)))).)), the folding enthalpy in data set [1] is -38.1 kcal/mol. In addition, the Tm in data set [2] is 59.1 °C.

GCAGACGGAAACATCCGC ((.((.(....).)).)): the folding enthalpy in data set [1] is -13.3 kcal/mol. In data set [2], the Tm was 26.5 °C.

On to GTGGGCGGAAACGTCCAC ((((.((....)).)))), for which, in data set [1], the folding enthalpy is -41.7 kcal/mol. Further, the Tm in data set [2] stood at 64.7 °C.

On to GCGTGCAGACGC ((((....)))), for which, in data set [1], the folding enthalpy is -20.4 kcal/mol. Besides, the Tm in data set [2] is 62.5 °C.

In the case of GGGGCAGGAAACTGCTCC ((.((((....)))).)), in data set [1], the folding enthalpy was -36.6 kcal/mol. For the same sequence, the Tm in data set [2] is 60.2 °C.

Consider GATGCTGGAAACAGCATC (((((((....))))))), for which the folding enthalpy in data set [1] was -41.2 kcal/mol. Also, the Tm in data set [2] was 66.9 °C.

Regarding GATCAGAAATGATC (((((....))))), the folding enthalpy in data set [1] is -22.5 kcal/mol. Moreover, the Tm in data set [2] is 41.1 °C.
